Measured values reported in article PMC4962910 (Nature cell biology, 2014).
Non-standard residues stand in square brackets, D forms with d. Residues, ends and D or L forms follow the SMILES beside them. No end group written: not given here. pT = C[C@@H](OP(=O)(O)O)[C@H](N)C(=O)O; pS = N[C@@H](COP(=O)(O)O)C(=O)O

Legend:
[1] = test system: NBS1-GFP positive nucleoli; format: cell-based; details: PARP inhibition (Supplementary Fig. 6c)
Outline: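 U2OS cells stably expressing NBS1-GFP (U2OS-NBS1-GFP2) were grown in DME with 10 % fetal bovine serum, penicillin and streptomycin. Medium was supplemented with the PARP inhibitor veliparib (ABT888) for 1 h. Each cell was scored manually as positive or negative by visual presence of GFP signal within nucleoli.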

[2] = molecular target: T1, NBS1 (Homo sapiens, UniProt O60934); assay: Isothermal titration calorimetry; format: binding
T1 sequence (O60934 1-382 limits assumed): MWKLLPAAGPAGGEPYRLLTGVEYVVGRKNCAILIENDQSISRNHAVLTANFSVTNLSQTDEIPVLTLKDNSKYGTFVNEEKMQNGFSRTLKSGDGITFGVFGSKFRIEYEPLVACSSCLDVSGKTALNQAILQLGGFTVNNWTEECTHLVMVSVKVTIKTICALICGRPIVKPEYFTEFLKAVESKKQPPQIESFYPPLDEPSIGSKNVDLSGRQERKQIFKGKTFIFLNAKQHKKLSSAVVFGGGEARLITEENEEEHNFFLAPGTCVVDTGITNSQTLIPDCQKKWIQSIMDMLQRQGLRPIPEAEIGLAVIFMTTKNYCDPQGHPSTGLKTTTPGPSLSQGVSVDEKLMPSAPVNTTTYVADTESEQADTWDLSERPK

[3] = molecular target: NBS1 N-terminal FHA-BRCT region (sample of the ITC) (human); assay: ITC

`C[C@]1(c2nc3c(C(N)=O)cccc3[nH]2)CCCN1` [PARP inhibition, Veliparib] was tested, and the “number of cells with NBS1-GFP positive nucleoli” value [1] was “small but reproducible decrease”.

Molecule `CC(C)[C@H](NC(=O)[C@H](CC(=O)O)NC(=O)[C@@H](NC(=O)[C@H](CCC(=O)O)NC(=O)[C@H](CC(=O)O)NC(=O)[C@H](COP(=O)(O)O)NC(=O)[C@H](CO)NC(=O)[C@H](CO)NC(=O)[C@@H](N)CO)[C@@H](C)OP(=O)(O)O)C(=O)N[C@@H](CCC(=O)O)C(=O)O` [SDET] (H-SSS[pS]DE[pT]DVE-OH) has a Kd [2] of about 1000 nM.

SSS[pS]DE[pT]DVE [Treacle SDET phosphopeptide (SSSpSDEpTDVE)] showed a Kd [3] of 1000 nM.
